Compound activity as filed in PubChem.
Only some compounds are listed: those with a hit (about 0.74% of all), similar ones and a draw of the others.
RGS7-Gao: human RGS7-Galphao interaction regulation. P09471. Multiplexed bead flow cytometry, RGS7-Galphao binding; actives lie on both sides. binding response (% of control), % at 10 µM. actives 0.35% (n = 220,000); in the data active = binding response below about 49% or above about 150%; inconclusive = no clear call, values can overlap the other calls; inactive = in between;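 note: fluorescent Galphao held in activated GDP-AlF4 state binding bead-coupled RGS7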
Target sequence (P09471 whole entry, looked up): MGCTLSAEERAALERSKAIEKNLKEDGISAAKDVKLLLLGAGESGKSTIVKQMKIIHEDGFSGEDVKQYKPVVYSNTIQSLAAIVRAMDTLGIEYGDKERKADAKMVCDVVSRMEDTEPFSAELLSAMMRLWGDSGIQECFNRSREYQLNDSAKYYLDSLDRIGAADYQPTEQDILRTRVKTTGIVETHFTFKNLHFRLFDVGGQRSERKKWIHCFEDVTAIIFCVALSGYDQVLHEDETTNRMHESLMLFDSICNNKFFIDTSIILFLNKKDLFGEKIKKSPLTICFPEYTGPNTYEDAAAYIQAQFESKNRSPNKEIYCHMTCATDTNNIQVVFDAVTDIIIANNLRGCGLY
RGS4-Gao reg: human RGS4-Galphao interaction regulation. Multiplexed bead flow cytometry, RGS4-Galphao binding; actives lie on both sides. binding response (% of control), % at 10 µM. actives 0.33% (n = 220,000). AID 1415; in the data active = binding response below about 49% or above about 150%; inactive = in between;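 note: fluorescent Galphao activated with aluminum fluoride binding bead-coupled RGS4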
RGS16-Gao: regulators of human RGS16-Galphao interaction; actives 0.38% (n = 220,000); bead-based flow cytometry RGS16-Galphao binding, fluorescence; actives lie on both sides; AID 1441; O15492+P09471; binding response (% of control), % at 10 µM;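 note: Galphao activated by GDP with aluminum fluoride before binding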
Target sequence (O15492 whole entry, looked up): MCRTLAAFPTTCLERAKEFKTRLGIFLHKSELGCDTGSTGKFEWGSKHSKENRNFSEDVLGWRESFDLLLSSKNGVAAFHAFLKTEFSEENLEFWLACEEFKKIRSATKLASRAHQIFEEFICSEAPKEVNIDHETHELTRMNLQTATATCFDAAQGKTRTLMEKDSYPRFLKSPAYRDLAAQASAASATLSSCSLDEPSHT
Target sequence (P09471 whole entry, looked up): as the sequence (P09471 whole entry, looked up) above
Calb biofilm kill: mixtures killing C. albicans biofilm; C. albicans biofilm persisters + clotrimazole, fluorescence viability; primary screen in compound mixtures of four per well; inhibition, % at 7.6 µM; actives 0.02% (n = 120,000);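 active = inhibition above 30.3% in the primary screen of four-compound pools, then above 30% when the compound was retested; inconclusive = passed the primary limit but could not be retested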;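 note: compounds exposed to preformed 24 h biofilms for 48 h; 0% = untreated biofilm control and 100% = clotrimazole plus chlorhexidine kill blank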
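System: C. albicans CAF4-2 wild-type biofilms; Medium: RPMI/MOPS medium, pH 7.0; Reagent: Clotrimazole, 50 µg/mL; Times: biofilm formation 24 h, compound exposure 48 h, 37 °C; Detection: 2-h Alamar Blue fluorescence, 535/590 nm excitation/emission; Evaluation: percent inhibition of biofilm viability.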
RGS8-Gao: modulates binding of RGS8 to human Galphao; response (percent of control binding), % at 10 µM; P09471; actives 0.34% (n = 220,000); AID 1423; multiplexed bead flow cytometry; actives lie on both sides; in the data active = response below about 60% or above about 140%; inactive = in between;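 note: Galphao activated as the GDP aluminium fluoride complex binding bead-coupled RGS8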
RGS4-Gao HTS: RGS4-Galphao interaction regulator (human). actives 99% (n = 1,600). shares compounds with RGS16-Gao. multiplexed bead flow cytometry, RGS–Galpha-o binding. AID 1504. RGS4–Galpha-o binding response, % at 10 µM;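 note: fluorescently labeled Galpha-o bound to GDP with aluminium fluoride binding biotinylated RGS beads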
Biotin-avidin: counter-screen: compounds disrupting biotin binding to avidin beads | shares compounds with RGS16-Gao | streptavidin beads, fluorescein-biotin binding, flow cytometry | inhibition, % at 10 µM | 1,700 tested, under 10 active | AID 1783;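 active = inhibition above 50%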;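 note: median green fluorescence of gated singlet beads compared with DMSO control wells; 0% = DMSO wells and 100% = complete loss of bead fluorescence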
RGS8-Gao single: confirmation of regulators of human RGS8-Galphao interaction. binding response (% of control), % at 10 µM. actives 3% (n = 1,700). shares compounds with RGS16-Gao. AID 1836. bead-based flow cytometry RGS8-Galphao binding, fluorescence; actives lie on both sides; in the data active = binding response below about 72% or above about 130%; inactive = in between;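 note: Galphao activated as GDP AlF4 complex before binding bead RGS8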
RGS7-Gao confirm: confirmation of regulators of human RGS7-Galphao interaction | shares compounds with RGS16-Gao | bead-based flow cytometry RGS7-Galphao binding; actives lie on both sides | response (percent of control binding), % at 10 µM | actives 7.8% (n = 1,700) | AID 1837; in the data active = response below about 75% or above about 130%; inactive = in between;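 note: fluorescent Galphao activated with GDP and aluminum fluoride binding bead-coupled RGS7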
RGS16-Gao single: confirmation of regulators of human RGS16-Galphao interaction; shares compounds with RGS16-Gao; bead-based flow cytometry, RGS16-Galphao binding; actives lie on both sides; response (% of control binding), % at 10 µM; actives 4% (n = 1,700); AID 1838; in the data active = response below about 74% or above about 130%; inactive = in between;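 note: Galphao activated as the GDP aluminium fluoride complex binding bead-coupled RGS16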
RGS4-Gao confirm: confirmation of regulators of human RGS4-Galphao interaction. shares compounds with RGS16-Gao. RGS4-Galphao binding, multiplexed bead flow cytometry; actives lie on both sides. binding response (% of control), % at 10 µM. actives 4% (n = 1,700); in the data active = binding response below about 74% or above about 130%; inactive = in between
RGS19-Gao single: confirmation of regulators of human RGS19-Galphao interaction | shares compounds with RGS16-Gao | bead-based flow cytometry RGS19-Galphao binding; actives lie on both sides | response (percent of control binding), % at 10 µM | actives 5% (n = 1,700); in the data active = response below about 50% or above about 160%; inactive = in between;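 note: 100% = no compound control and 0% = blank background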
Starred values were filed as active, the others as inactive; [ ] = dose if it differs, or a comment. Unless noted, the rule behind the calls is not given here.

Results for CCCCn1c(=S)[nH]c2c(oc3ccc(Cl)cc32)c1=O ?
RGS7-Gao: 7.1*; RGS4-Gao reg: -5.2*; RGS16-Gao: -19*; Calb biofilm kill: 9; RGS8-Gao: 5.1*; Biotin-avidin: -2; RGS8-Gao single: 106; RGS7-Gao confirm: 108; RGS16-Gao single: 105; RGS4-Gao confirm: 101; RGS19-Gao single: 109

What do the screens show for `COC(=O)c1[nH]c2ccccc2c1NC(=O)CN1CCCCCC1`?
RGS7-Gao: 106; RGS4-Gao reg: 106; RGS16-Gao: 112; RGS8-Gao: 106

Results for Nc1ccc(C(CC(=O)O)n2cccc2)cc1 (stereo unspecified) ?
RGS7-Gao: 39*; RGS4-Gao reg: 83; RGS16-Gao: 96; Calb biofilm kill: 17; RGS8-Gao: 72; RGS4-Gao HTS: 83*; Biotin-avidin: -1; RGS8-Gao single: 97; RGS7-Gao confirm: 80; RGS16-Gao single: 90; RGS4-Gao confirm: 89; RGS19-Gao single: 66

How did Cc1nn(-c2ccccc2)c2sc(C(=O)N3CCCCC3)cc12 do in these assays?
Biotin-avidin: -2; RGS8-Gao single: 101; RGS7-Gao confirm: 97; RGS16-Gao single: 106; RGS4-Gao confirm: 103; RGS19-Gao single: 105

How did CC(C)(C)c1nnc2sc(SCC(=O)c3ccccc3)nn2c1=O do in these assays?
RGS7-Gao: 106; RGS4-Gao reg: 101; RGS16-Gao: 100; RGS8-Gao: 102

What do the screens show for `O=C(CNC(=O)c1ccccc1)NCc1ccc(Cl)cc1`?
RGS7-Gao: 150*[activator]; RGS4-Gao reg: 104; RGS16-Gao: 103; Calb biofilm kill: 12; RGS8-Gao: 102; RGS4-Gao HTS: 104*; Biotin-avidin: 2; RGS8-Gao single: 110; RGS7-Gao confirm: 112; RGS16-Gao single: 113; RGS4-Gao confirm: 109; RGS19-Gao single: 112

What do the screens show for `CN(C)C(=O)C[n+]1cccc(/C=N/O)c1`?
RGS7-Gao: 110; RGS4-Gao reg: 114; RGS16-Gao: 251*[activator]; Calb biofilm kill: 12; RGS8-Gao: 142*[activator]; RGS4-Gao HTS: 114*; Biotin-avidin: 0; RGS8-Gao single: 100; RGS7-Gao confirm: 97; RGS16-Gao single: 101; RGS4-Gao confirm: 100; RGS19-Gao single: 108

How did COc1cc(CN2CCc3ccccc3C2)ccc1O do in these assays?
RGS7-Gao: inconclusive; RGS4-Gao reg: 103; RGS16-Gao: 104; Calb biofilm kill: 12; RGS8-Gao: 104

Results for CN(C)C(=O)NC(NC(=S)Nc1ccccc1)C(Cl)(Cl)Cl (stereo unspecified) ?
RGS7-Gao: 85; RGS4-Gao reg: 95; RGS16-Gao: 97; Calb biofilm kill: 5; RGS8-Gao: 91

What do the screens show for `COc1ccc(/C=N/NC(=O)c2cccc(COCC(F)(F)C(F)F)c2)cc1`?
RGS7-Gao: 98; RGS4-Gao reg: 97; RGS16-Gao: 103; Calb biofilm kill: 8; RGS8-Gao: 104

Results for Cc1ccc(CN2CCSc3ccc(C(=O)NCc4cccnc4)cc32)cc1 ?
RGS7-Gao: inconclusive; RGS4-Gao reg: 96; RGS16-Gao: 93; Calb biofilm kill: 3; RGS8-Gao: 98

How did Cc1cc(=S)cc(C)n1CCO do in these assays?
RGS7-Gao: 104; RGS4-Gao reg: 100; RGS16-Gao: 0; Calb biofilm kill: 4; RGS8-Gao: 53*; RGS4-Gao HTS: 100*; Biotin-avidin: 0; RGS8-Gao single: 95; RGS7-Gao confirm: 99; RGS16-Gao single: 99; RGS4-Gao confirm: 97; RGS19-Gao single: 97

How did N/C(=N\OC(=O)c1ccco1)c1ccc(Cl)cc1 do in these assays?
RGS7-Gao: 164*[activator]; RGS4-Gao reg: 109; RGS16-Gao: 102; Calb biofilm kill: 27; RGS8-Gao: 101; RGS4-Gao HTS: 109*; Biotin-avidin: 0; RGS8-Gao single: 103; RGS7-Gao confirm: 104; RGS16-Gao single: 102; RGS4-Gao confirm: 101; RGS19-Gao single: 103

How did CCOC(=O)C1=C(C)N=C2SC=C(C)N2C1c1ccc(OC)cc1 (stereo unspecified) do in these assays?
RGS7-Gao: 99; RGS4-Gao reg: 101; RGS16-Gao: 102; Calb biofilm kill: 30; RGS8-Gao: 102

What do the screens show for `Cc1cc(C)c(S(=O)(=O)/N=C2/C=C(Sc3ncn[nH]3)C(=O)c3ccccc32)cc1C`?
RGS7-Gao: 84; RGS4-Gao reg: 90; RGS16-Gao: -0.4*; Calb biofilm kill: 20; RGS8-Gao: 60; RGS4-Gao HTS: 90*

How did COc1ccccc1N1CCN(C(=S)NC(=O)/C=C/c2ccccc2)CC1 do in these assays?
RGS7-Gao: inconclusive; RGS4-Gao reg: 100; RGS16-Gao: 103; Calb biofilm kill: 13; RGS8-Gao: 101

How did O=C(NCCN1CCN(S(=O)(=O)c2ccc([N+](=O)[O-])cc2)CC1)C(=O)Nc1ccccc1 do in these assays?
RGS7-Gao: 221*[activator]; RGS4-Gao reg: 131; RGS16-Gao: 87; Calb biofilm kill: 5; RGS8-Gao: 89; RGS4-Gao HTS: 131*; Biotin-avidin: -2; RGS8-Gao single: 99; RGS7-Gao confirm: 102; RGS16-Gao single: 101; RGS4-Gao confirm: 100; RGS19-Gao single: 107

What do the screens show for `CC(C)c1nc2oc3c(NCCO)ncnc3c2c2c1COC(C)(C)C2`?
RGS7-Gao: inconclusive; RGS4-Gao reg: 93; RGS16-Gao: 96; Calb biofilm kill: 18; RGS8-Gao: 98

What do the screens show for `Cc1cc(C)nc(NNC(=O)NC2CCCCC2)n1`?
RGS7-Gao: -8.8*; RGS4-Gao reg: -11*; RGS16-Gao: -20*; Calb biofilm kill: 10; RGS8-Gao: 2.4*; Biotin-avidin: 0; RGS8-Gao single: 113; RGS7-Gao confirm: 119; RGS16-Gao single: 119; RGS4-Gao confirm: 112; RGS19-Gao single: 107
